# Results collected from several papers.
# Sample: plasma
# Route: intravenous
Structure (SMILES),species,dose,setting,Vd [L/kg]
Cn1c(=O)c2[nH]cnc2n(C)c1=O,male Sprague-Dawley rat,22.5 mg/kg,,1.52
C[C@H]1CN(c2ccc(C3CCC(=O)NC3=O)cc2F)CCN1CC12CCC(NS(=O)(=O)c3ccc(Nc4ncc(C(F)(F)F)c(N5CCC[C@](C)(O)C5)n4)c(F)c3)(CC1)CO2 (stereo partly shown),rat,2 mg/kg,,4
[2H]c1cc(C)c(NC(=O)c2cnc(Nc3cc(N4CCC(O)CC4)nc(C)n3)s2)c(Cl)c1,male Sprague-Dawley rat,1 mg/kg,,4.8
C[C@]1(O)CCCN(c2nc(Nc3ccc(S(=O)(=O)N[C@H]4CC[C@H](CN5CCN(c6ccc(C7CCC(=O)NC7=O)c(F)c6)CC5)CC4)cc3F)ncc2C(F)(F)F)C1 (stereo partly shown),rat,2 mg/kg,,3
CCOCC(=O)N1CCC[C@H](C(=O)NCc2nc(-c3ccc(C#N)nc3)cs2)C1,male Sprague-Dawley rat,1 mg/kg,,0.43
Cc1nc(Nc2ncc(C(=O)Nc3c(C)cccc3Cl)s2)cc(N2CCN(CCO)CC2)n1,male Sprague-Dawley rat,1 mg/kg,single dose,2.4
NCCOCC(=O)N1CCC[C@H](C(=O)NCc2nc(-c3ccc(C(F)(F)F)cc3)cs2)C1,male Sprague-Dawley rat,1 mg/kg,,3.2
Cc1nc(Nc2ncc(C(=O)Nc3c(C)cccc3Cl)s2)cc(N2CC[C@@H](N)C2)n1,male Sprague-Dawley rat,1 mg/kg,,32.8
Cc1cc(S(=O)(=O)N[C@H]2CC[C@H](CN3CCN(c4ccc(C5CCC(=O)NC5=O)c(Cl)c4)CC3)CC2)ccc1Nc1ncc(C(F)(F)F)c(N2CCC[C@](C)(O)C2)n1 (stereo partly shown),rat,2 mg/kg,,3
Cc1nc(Nc2ncc(C(=O)Nc3c(C)cccc3Cl)s2)cc(N2CC[C@H](O)C2)n1,male Sprague-Dawley rat,1 mg/kg,,0.9
C[C@H]1Oc2cc(cnc2N)-c2c(nn(C)c2C#N)CN(C)C(=O)c2ccc(F)cc21,Sprague-Dawley rat,1 mg/kg,single dose,2
C[C@]1(O)CCCN(c2nc(Nc3ccc(S(=O)(=O)N[C@H]4CC[C@H](CN5CCN(c6ccc(C7CCC(=O)NC7=O)cc6F)CC5)CC4)cc3F)ncc2C(F)(F)F)C1 (stereo partly shown),rat,2 mg/kg,,4
COCC(=O)N1CCC[C@H](C(=O)NCc2nc(-c3ccc(C#N)cc3)cs2)C1,male Sprague-Dawley rat,1 mg/kg,,0.18
COc1ccc(-c2coc3cc(O)cc(O)c3c2=O)cc1,rat,2 mg/kg,,0.81
[2H]c1cc(C)c(NC(=O)c2cnc(Nc3cc(N4CC[C@H](O)C4)nc(C)n3)s2)c(Cl)c1,male Sprague-Dawley rat,1 mg/kg,,1.1
C[C@]1(O)CCCN(c2nc(Nc3ccc(S(=O)(=O)N[C@@H]4CCN(CC5CCN(c6ccc(C7CCC(=O)NC7=O)cc6F)CC5)C[C@H]4F)cc3F)ncc2C(F)(F)F)C1 (stereo partly shown),rat,2 mg/kg,,5
